# Data reported in paper PMC8668982 (The Journal of Biological Chemistry, 2021).
# Residue numbers refer to the chain shown, from its start.
# Assays:
# [1] = biological target: T1, TnIYD (Thermotoga neapolitana, UniProt B9K712); assay: Active site ligand binding by quenching of FMNox fluorescence, wild-type TnIYD
# T1 sequence (B9K712 1-186): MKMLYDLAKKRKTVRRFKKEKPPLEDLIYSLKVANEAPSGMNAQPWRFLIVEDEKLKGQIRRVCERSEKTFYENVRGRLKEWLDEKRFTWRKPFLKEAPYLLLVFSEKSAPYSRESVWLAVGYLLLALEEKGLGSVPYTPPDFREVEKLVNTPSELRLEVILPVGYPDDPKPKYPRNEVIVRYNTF
# [2] = biological target: T1, TnIYD; assay: Catalytic dehalogenation, steady-state kinetics; assay type: biochemical; settings: for Km / kcat: substrate of TnIYD
# [3] = biological target: T2, TnIYD Y112A (Thermotoga neapolitana, UniProt B9K712, Y112A); assay: Active site ligand binding by quenching of FMNox fluorescence, Y112A variant
# T2 sequence (B9K712 1-186 Y112A): T1 sequence (B9K712 1-186) with Y112A
# How it was run: (§1)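 C-terminal His6-tagged T. neapolitana IYD variants, made by mutagenesis, were expressed in E. coli Rosetta2 and purified on Ni-NTA. They were incubated with ~300 μM FMN and quantified by bound-FMN A450. Excitation was 450 nm and emission 516–526 nm. Dilution-corrected F/F0 versus ligand was fit to a two-state binding isotherm.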
# [4] = biological target: T3, TnIYD M41A (Thermotoga neapolitana, UniProt B9K712, M41A); assay: Active site ligand binding by quenching of FMNox fluorescence, M41A variant
# T3 sequence (B9K712 1-186 M41A): T1 sequence (B9K712 1-186) with M41A
# How it was run: as §1
# [5] = biological target: T4, TnIYD M41A/Y112A (Thermotoga neapolitana, UniProt B9K712, M41A/Y112A); assay type: binding
# T4 sequence (B9K712 1-186 M41A/Y112A): T1 sequence (B9K712 1-186) with M41A, Y112A
# How it was run: as §1
# [6] = biological target: T5, TnIYD M41K (Thermotoga neapolitana, UniProt B9K712, M41K); assay: Active site ligand binding by quenching of FMNox fluorescence, M41K variant
# T5 sequence (B9K712 1-186 M41K): T1 sequence (B9K712 1-186) with M41K
# How it was run: as §1
# [7] = biological target: T6, TnIYD M41F (Thermotoga neapolitana, UniProt B9K712, M41F); assay: Active site ligand binding by quenching of FMNox fluorescence, M41F variant
# T6 sequence (B9K712 1-186 M41F): T1 sequence (B9K712 1-186) with M41F
# How it was run: as §1
# [8] = biological target: T7, TnIYD Y112A/W82A/F88A (Thermotoga neapolitana, UniProt B9K712, F88A/W82A/Y112A); assay type: binding
# T7 sequence (B9K712 1-186 W82A/F88A/Y112A): T1 sequence (B9K712 1-186) with W82A, F88A, Y112A
# How it was run: as §1
# [9] = system: IYD from mesophiles; settings: cited from earlier work
smiles,measurement,setting,value
"Oc1ccccc1I [2-IP, 2-iodophenol]",Kd,[1],31 ± 1 µM
same,difference in Km values for I-Tyr and 2-IP,[2]; 25 °C,"19,000 fold"
same,difference of kcat relative to the kcat value of I-Tyr,[2]; 25 °C,2 fold
same,efficiency (kcat/Km) relative to that for iodotyrosine,[2]; 25 °C,less than 0.01%
same,Km,[2]; 25 °C,4.2 mM
same,kcat,[2]; 25 °C,0.014 ± 0.001 s⁻¹
same,increase of kcat at 60 °C relative to 25 °C,[2]; 60 °C vs 25 °C,less than 8 fold
same,Km,[2]; 60 °C,6.6 mM
same,kcat,[2]; 60 °C,0.108 ± 0.005 s⁻¹
same,kcat/Km smaller than that for I-Tyr,[2]; at both temperatures (25 °C and 60 °C),"more than 10,000 fold"
"N[C@@H](Cc1ccc(O)cc1)C(=O)O [Tyr, tyrosine]",Kd,[1],0.45 ± 0.07 µM
same,Kd,[3],0.9 ± 0.1 µM
same,Kd,[4],1.6 ± 0.2 µM
same,weakening of affinity by M41A substitution relative to wt TnIYD,[4]; 25 °C,3.6 fold
same,Kd,[5],0.95 ± 0.09 µM
same,decrease of affinity by M41A/Y112A variant relative to wt TnIYD,[5]; 25 °C,2 fold
same,Kd,[6],7.4 ± 0.2 µM
same,decrease of affinity by M41K variant relative to wt TnIYD,[6]; 25 °C,16 fold
same,Kd,[7],0.09 ± 0.06 µM
same,enhancement of binding by M41F variant relative to wt TnIYD,[7]; 25 °C,5 fold
same,Kd,[8],1200 ± 20 µM
same,weakening of binding by W82A/F88A/Y112A triple mutant relative to wt TnIYD,[8]; 25 °C,more than 2600 fold
same,affinity of Tyr to IYD from mesophiles,[9],too weak to measure
